pIC50: −log10 of the molar value. Residues, ends and D or L forms follow the SMILES beside them.

For the first data set, the target named is T1, C5a anaphylatoxin chemotactic receptor 1 (Homo sapiens, UniProt P21730).
T1 sequence (P21730 whole entry): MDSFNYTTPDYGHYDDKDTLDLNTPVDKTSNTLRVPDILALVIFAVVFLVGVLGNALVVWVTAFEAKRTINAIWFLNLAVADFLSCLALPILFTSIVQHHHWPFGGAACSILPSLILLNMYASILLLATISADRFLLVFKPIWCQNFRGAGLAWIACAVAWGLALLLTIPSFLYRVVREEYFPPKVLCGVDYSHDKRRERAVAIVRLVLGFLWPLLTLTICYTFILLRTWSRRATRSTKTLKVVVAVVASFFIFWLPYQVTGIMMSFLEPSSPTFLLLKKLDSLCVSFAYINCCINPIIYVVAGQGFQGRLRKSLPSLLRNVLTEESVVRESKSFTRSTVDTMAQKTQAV
Nature of the data set: Antagonist activity at human C5aR in CD88 transfected RBL cells assessed as inhibition of C5a-induced glucosaminidase release.
Conditions: not given
The class given is functional, cell-based. An outline of the steps:
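Functional antagonism read as inhibition of glucosaminidase release stimulated by C5a from RBL cells transfected with CD88 (RBL+); IC50 in µM.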
What is called pIC50 is the IC50 on a negative log10 scale, so that one unit is a factor of ten. Turning to `CCCC[C@H](NC(=O)[C@H](Cc1c[nH]c2ccccc12)NC(=O)[C@@H](CC1CCCCC1)NC(=O)[C@@H]1CCCN1C(=O)[C@H](CCCN)NC(=O)[C@H](Cc1ccccc1)NC(C)=O)C(N)=O`, the pIC50 is 6.33.

On to `CC(=O)N[C@@H](Cc1ccccc1)C(=O)N[C@H]1CCCNC(=O)[C@H](CCCN)NC(=O)[C@H](Cc2c[nH]c3ccccc23)NC(=O)[C@@H](CC2CCCCC2)NC(=O)[C@@H]2CCCN2C1=O`, for which the pIC50 is 7.74.

Take `CCC[C@@H]1NC(=O)[C@H](Cc2c[nH]c3ccccc23)NC(=O)[C@@H](CC2CCCCC2)NC(=O)[C@@H]2CCCN2C(=O)[C@@H](NC(=O)[C@H](Cc2ccccc2)NC(C)=O)CCCNC1=O` (HELM PEPTIDE1{[ac].F.[Orn].P.[O=C([C@@H](CC1CCCCC1)N[*:1])[*:2]].W.[Nva]}$PEPTIDE1,PEPTIDE1,3:R3-7:R2$$$V2.0): the pIC50 was 7.74.

On to `CCCC[C@@H]1NC(=O)[C@H](Cc2c[nH]c3ccccc23)NC(=O)[C@@H](CC2CCCCC2)NC(=O)[C@@H]2CCCN2C(=O)[C@@H](NC(=O)[C@H](Cc2ccccc2)NC(C)=O)CCCNC1=O` (HELM PEPTIDE1{[ac].F.[Orn].P.[O=C([C@@H](CC1CCCCC1)N[*:1])[*:2]].W.[Nle]}$PEPTIDE1,PEPTIDE1,3:R3-7:R2$$$V2.0), for which the pIC50 is 7.60.

Consider `CC(=O)N[C@@H](Cc1ccccc1)C(=O)N[C@H]1CCCNC(=O)[C@H](Cc2ccc3ccccc3c2)NC(=O)[C@H](Cc2c[nH]c3ccccc23)NC(=O)[C@@H](CC2CCCCC2)NC(=O)[C@@H]2CCCN2C1=O` (HELM PEPTIDE1{[ac].F.[Orn].P.[O=C([C@@H](CC1CCCCC1)N[*:1])[*:2]].W.[O=C([C@H](Cc1ccc2ccccc2c1)N[*:1])[*:2]]}$PEPTIDE1,PEPTIDE1,3:R3-7:R2$$$V2.0), for which the pIC50 was 7.12.

For the compound `CC(=O)N[C@@H](Cc1ccccc1)C(=O)N[C@H]1CCCNC(=O)[C@H](Cc2cccc3ccccc23)NC(=O)[C@H](Cc2c[nH]c3ccccc23)NC(=O)[C@@H](CC2CCCCC2)NC(=O)[C@@H]2CCCN2C1=O` (HELM PEPTIDE1{[ac].F.[Orn].P.[O=C([C@@H](CC1CCCCC1)N[*:1])[*:2]].W.[O=C([C@H](Cc1cccc2ccccc12)N[*:1])[*:2]]}$PEPTIDE1,PEPTIDE1,3:R3-7:R2$$$V2.0), the negative logarithm of the IC50 (pIC50) was 7.29.

`CC(=O)N[C@@H](Cc1ccccc1)C(=O)N[C@H]1CCCNC(=O)[C@H](CCC(C)C)NC(=O)[C@H](Cc2c[nH]c3ccccc23)NC(=O)[C@@H](CC2CCCCC2)NC(=O)[C@@H]2CCCN2C1=O` (HELM PEPTIDE1{[ac].F.[Orn].P.[O=C([C@@H](CC1CCCCC1)N[*:1])[*:2]].W.[CC(C)CC[C@H](N[*:1])C(=O)[*:2]]}$PEPTIDE1,PEPTIDE1,3:R3-7:R2$$$V2.0): the pIC50 is 7.24.

Regarding `CC(=O)N[C@@H](Cc1ccccc1)C(=O)N[C@H]1CCCNC(=O)[C@H](Cc2cccs2)NC(=O)[C@H](Cc2c[nH]c3ccccc23)NC(=O)[C@@H](CC2CCCCC2)NC(=O)[C@@H]2CCCN2C1=O` (HELM PEPTIDE1{[ac].F.[Orn].P.[O=C([C@@H](CC1CCCCC1)N[*:1])[*:2]].W.[O=C([C@H](Cc1cccs1)N[*:1])[*:2]]}$PEPTIDE1,PEPTIDE1,3:R3-7:R2$$$V2.0), the negative-log IC50 (pIC50) is 7.66.

`CCCC[C@H]1NC(=O)[C@H](Cc2c[nH]c3ccccc23)NC(=O)[C@@H](CC2CCCCC2)NC(=O)[C@@H]2CCCN2C(=O)[C@@H](NC(=O)[C@H](Cc2ccccc2)NC(C)=O)CCCNC1=O` (HELM PEPTIDE1{[ac].F.[Orn].P.[O=C([C@@H](CC1CCCCC1)N[*:1])[*:2]].W.[CCCC[C@@H](N[*:1])C(=O)[*:2]]}$PEPTIDE1,PEPTIDE1,3:R3-7:R2$$$V2.0): the pIC50 was 6.97.

Turning to `CC(=O)N[C@@H](Cc1ccccc1)C(=O)N[C@H]1CCCNC(=O)[C@H](Cc2ccccc2)NC(=O)[C@H](Cc2c[nH]c3ccccc23)NC(=O)[C@@H](CC2CCCCC2)NC(=O)[C@@H]2CCCN2C1=O` (HELM PEPTIDE1{[ac].F.[Orn].P.[O=C([C@@H](CC1CCCCC1)N[*:1])[*:2]].W.F}$PEPTIDE1,PEPTIDE1,3:R3-7:R2$$$V2.0), the pIC50 is 7.59.

For `CC(=O)N[C@@H](Cc1ccccc1)C(=O)N[C@H]1CCCNC(=O)[C@H](C)NC(=O)[C@H](Cc2c[nH]c3ccccc23)NC(=O)[C@@H](CC2CCCCC2)NC(=O)[C@@H]2CCCN2C1=O` (HELM PEPTIDE1{[ac].F.[Orn].P.[O=C([C@@H](CC1CCCCC1)N[*:1])[*:2]].W.A}$PEPTIDE1,PEPTIDE1,3:R3-7:R2$$$V2.0), the pIC50 was 5.16.

As to `CC(=O)N[C@@H](Cc1ccccc1)C(=O)N[C@H]1CCCNC(=O)[C@H](CCCNC(N)=O)NC(=O)[C@H](Cc2c[nH]c3ccccc23)NC(=O)[C@@H](CC2CCCCC2)NC(=O)[C@@H]2CCCN2C1=O`, the pIC50 was 6.31.

As for `CC(=O)N[C@@H](Cc1ccccc1)C(=O)N[C@H]1CCCNC(=O)[C@H](CC2CCCCC2)NC(=O)[C@H](Cc2c[nH]c3ccccc23)NC(=O)[C@@H](CC2CCCCC2)NC(=O)[C@@H]2CCCN2C1=O` (HELM PEPTIDE1{[ac].F.[Orn].P.[O=C([C@@H](CC1CCCCC1)N[*:1])[*:2]].W.[Cha]}$PEPTIDE1,PEPTIDE1,3:R3-7:R2$$$V2.0), the pIC50 is 7.35.

For the compound `CC[C@H](C)[C@@H]1NC(=O)[C@H](Cc2c[nH]c3ccccc23)NC(=O)[C@@H](CC2CCCCC2)NC(=O)[C@@H]2CCCN2C(=O)[C@@H](NC(=O)[C@H](Cc2ccccc2)NC(C)=O)CCCNC1=O`, the negative logarithm of the IC50 (pIC50) is 7.30.

Regarding `CC(=O)N[C@@H](Cc1ccccc1)C(=O)N[C@@H](CCCN)C(=O)N1CCC[C@H]1C(=O)N[C@H](CC1CCCCC1)C(=O)N[C@@H](Cc1c[nH]c2ccccc12)C(=O)N[C@@H](CCCN=C(N)N)C(=O)O`, the pIC50 is 6.27.

For `CC(=O)N[C@@H](Cc1ccccc1)C(=O)N[C@H]1CCCNC(=O)[C@H](CC(C)C)NC(=O)[C@H](Cc2c[nH]c3ccccc23)NC(=O)[C@@H](CC2CCCCC2)NC(=O)[C@@H]2CCCN2C1=O` (HELM PEPTIDE1{[ac].F.[Orn].P.[O=C([C@@H](CC1CCCCC1)N[*:1])[*:2]].W.L}$PEPTIDE1,PEPTIDE1,3:R3-7:R2$$$V2.0), the pIC50 was 7.27.

On to `CC(=O)N[C@@H](C)C(=O)N[C@H]1CCCNC(=O)[C@H](CCCN=C(N)N)NC(=O)[C@H](Cc2c[nH]c3ccccc23)NC(=O)[C@@H](CC2CCCCC2)NC(=O)[C@@H]2CCCN2C1=O` (HELM PEPTIDE1{[ac].A.[Orn].P.[O=C([C@@H](CC1CCCCC1)N[*:1])[*:2]].W.R}$PEPTIDE1,PEPTIDE1,3:R3-7:R2$$$V2.0), for which the pIC50 was 4.64.

For `CC(=O)N[C@@H](Cc1ccccc1)C(=O)N[C@@H](CCCN)C(=O)N1CCC[C@H]1C(=O)N[C@H](CC1CCCCC1)C(=O)N[C@@H](Cc1c[nH]c2ccccc12)C(=O)N[C@@H](Cc1ccccc1)C(N)=O` (HELM PEPTIDE1{[ac].F.[Orn].P.[O=C([C@@H](CC1CCCCC1)N[*:1])[*:2]].W.F.[am]}$$$$V2.0), the pIC50 was 7.51.

Consider `CC(=O)N[C@@H](Cc1ccccc1)C(=O)N[C@@H](CCCN)C(=O)N1CCC[C@H]1C(=O)N[C@H](CCC(C)C)C(=O)N[C@@H](Cc1csc2ccccc12)C(=O)N[C@@H](Cc1ccccc1)C(N)=O`, for which the pIC50 was 7.57.

For the compound `CC(=O)N[C@@H](Cc1ccccc1)C(=O)N[C@H]1CCCNC(=O)[C@H](C2CCCCC2)NC(=O)[C@H](Cc2c[nH]c3ccccc23)NC(=O)[C@@H](CC2CCCCC2)NC(=O)[C@@H]2CCCN2C1=O` (HELM PEPTIDE1{[ac].F.[Orn].P.[O=C([C@@H](CC1CCCCC1)N[*:1])[*:2]].W.[O=C([C@@H](N[*:1])C1CCCCC1)[*:2]]}$PEPTIDE1,PEPTIDE1,3:R3-7:R2$$$V2.0), the pIC50 is 7.42.

With `CC(=O)N[C@@H](Cc1ccccc1)C(=O)N[C@H]1CCCNC(=O)[C@H](CCC/N=C(/N)N[N+](=O)[O-])NC(=O)[C@H](Cc2c[nH]c3ccccc23)NC(=O)[C@@H](CC2CCCCC2)NC(=O)[C@@H]2CCCN2C1=O`, the pIC50 was 6.24.

As to `CC(=O)N[C@@H](Cc1ccccc1)C(=O)N[C@H]1CCCNC(=O)[C@H](CCCN=C(N)N)NC(=O)[C@H](C)NC(=O)[C@@H](CC2CCCCC2)NC(=O)[C@@H]2CCCN2C1=O` (HELM PEPTIDE1{[ac].F.[Orn].P.[O=C([C@@H](CC1CCCCC1)N[*:1])[*:2]].A.R}$PEPTIDE1,PEPTIDE1,3:R3-7:R2$$$V2.0), the pIC50 was 4.00.

For `CC(=O)N[C@@H](Cc1ccccc1)C(=O)N[C@H]1CCCNC(=O)[C@H](CCCNC(=N)N)NC(=O)[C@H](Cc2c[nH]c3ccccc23)NC(=O)[C@@H](CC2CCCCC2)NC(=O)[C@H](C)NC1=O`, the pIC50 is 7.60.

With `CCCCCCCC[C@@H]1NC(=O)[C@H](Cc2c[nH]c3ccccc23)NC(=O)[C@@H](CC2CCCCC2)NC(=O)[C@@H]2CCCN2C(=O)[C@@H](NC(=O)[C@H](Cc2ccccc2)NC(C)=O)CCCNC1=O`, the pIC50 is 6.52.

As for `CC(=O)N[C@@H](Cc1ccccc1)C(=O)N[C@H]1CCCNC(=O)[C@H](CCCCNC(=N)N)NC(=O)[C@H](Cc2c[nH]c3ccccc23)NC(=O)[C@@H](CC2CCCCC2)NC(=O)[C@@H]2CCCN2C1=O`, the pIC50 was 6.44.

Turning to `CC(=O)N[C@@H](Cc1ccccc1)C(=O)N[C@H]1CCCNC(=O)[C@H](CCC2CCCCC2)NC(=O)[C@H](Cc2c[nH]c3ccccc23)NC(=O)[C@@H](CC2CCCCC2)NC(=O)[C@@H]2CCCN2C1=O`, the pIC50 is 6.84.

As to `CC(=O)N[C@@H](Cc1ccccc1)C(=O)N[C@H]1CCCNC(=O)[C@H](CCCNC(=N)N)NC(=O)[C@H](Cc2c[nH]c3ccccc23)NC(=O)[C@@H](C)NC(=O)[C@@H]2CCCN2C1=O`, the pIC50 was 4.26.

System in a further data set: not listed separately
The data set is described as follows: Stability in human liver microsome after 1 hr. Type of data set: ADME. The note with it: liver microsomes, read-out: Stability. An outline of the steps:
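Compound incubated with human liver microsomes, 1 h at 37 °C; read-out is % of parent remaining.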
Regarding `CC(=O)N[C@@H](Cc1ccccc1)C(=O)N[C@@H](CCCN)C(=O)N1CCC[C@H]1C(=O)N[C@H](CC1CCCCC1)C(=O)N[C@@H](Cc1c[nH]c2ccccc12)C(=O)N[C@@H](Cc1ccccc1)C(N)=O` (HELM PEPTIDE1{[ac].F.[Orn].P.[O=C([C@@H](CC1CCCCC1)N[*:1])[*:2]].W.F.[am]}$$$$V2.0), the remaining at 1 h is 34%.

Regarding `CC(=O)N[C@@H](Cc1ccccc1)C(=O)N[C@@H](CCCN)C(=O)N1CCC[C@H]1C(=O)N[C@H](CCC(C)C)C(=O)N[C@@H](Cc1csc2ccccc12)C(=O)N[C@@H](Cc1ccccc1)C(N)=O`, the remaining at 1 h was 1%.

For the origin of these results see ChEMBL document CHEMBL1148673, “Peptidomimetic C5a receptor antagonists with hydrophobic substitutions at the C-terminus: increased receptor specificity and in vivo activity” (Bioorg Med Chem Lett, 2006).
